Reference: ChEMBL document CHEMBL1157014, “Synthesis, characterization and biological evaluation of some thiourea derivatives bearing benzothiazole moiety as potential antimicrobial and anticancer agents” (Eur J Med Chem, 2010)
In brackets after ≈: the same amount, converted by molar mass.

Assays:
Nakaseomyces glabratus = assay: Antifungal activity against Candida glabrata ATCC 32554 after 48 hrs by browth microdilution assay; type: functional
How it was run: (§1)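 Yeast colonies suspended in 0.9% saline and adjusted to McFarland 0.5, then tested by CLSI broth microdilution. Compounds in DMSO, diluted with distilled water to 3.125–100 µg/ml, with DMSO as negative control and nystatin as reference. Incubation at 37 °C, read after 48 h. MIC is the lowest concentration with no visible growth.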

Pichia kudriavzevii = assay: Antifungal activity against Candida krusei ATCC 6268 after 48 hrs by browth microdilution assay; type: functional; how it was run: as §1
Candida albicans = assay: Antifungal activity against Candida albicans ATCC 90028 after 48 hrs by browth microdilution assay; type: functional; how it was run: as §1
Candida tropicalis = assay: Antifungal activity against Candida tropicalis ATCC 20336 after 48 hrs by browth microdilution assay; type: functional; how it was run: as §1
Staphylococcus aureus = assay: Antibacterial activity against Staphylococcus aureus ATCC 29213 after 24 hrs by browth microdilution assay; type: functional; conditions: ATCC 29213, 24 h
How it was run: (§2)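 Broth microdilution per CLSI. Colonies suspended in 0.9% saline and adjusted to McFarland 0.5. Compounds dissolved in DMSO, diluted with distilled water to 100, 50, 25, 12.5, 6.25 and 3.125 µg/ml, with DMSO as negative control. Gentamycin (Gram-negative) and amikacin (Gram-positive) served as reference drugs. Incubation at 37 °C for 24 h. MIC taken as the lowest concentration preventing visible growth.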

Escherichia coli = assay: microbe, parasite or virus in culture; conditions: ATCC 25922, 24 h
[1] = system: Staphylococcus epidermidis; assay: Antibacterial activity against Staphylococcus epidermidis ATCC 12228 after 24 hrs by browth microdilution assay; type: functional; conditions: ATCC 12228, 24 h; how it was run: as §2
HeLa = assay: Cytotoxicity against human HeLa after 24 hrs by MTT assay; type: functional, cell-based
How it was run: (§3)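 Cells grown in MEM with 10% FBS and 1% glutamine at 5% CO2, seeded at 1.0×10^4 cells. Exposed to compounds at 1–100 µM in medium containing 0.1% DMSO for 24 h at 37 °C. MTT (1 mg/ml) added for 5 h at 37 °C, then DMSO added and absorbance read at 540 nm. Run in triplicate; IC50 determined.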

Enterococcus faecalis = assay: Antibacterial activity against Enterococcus faecalis ATCC 29212 after 24 hrs by browth microdilution assay; type: functional; conditions: ATCC 29212, 24 h; how it was run: as §2
MCF7 [2] = assay: Cytotoxicity against human MCF7 after 72 hrs by MTT assay; type: functional, cell-based; conditions: MCF7, 72 h
How it was run: (§4)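 MCF-7 cells in MEM with 10% FBS at 5% CO2 were exposed to compounds (1–100 µM, 0.1% DMSO vehicle) for 48 or 72 h before MTT read-out. IC50 values came from the MTT assay.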

[3] = system: Staphylococcus aureus (ATCC 25923); assay: Antibacterial activity against Staphylococcus aureus ATCC 25923 after 24 hrs by browth microdilution assay; conditions: ATCC 25923, 24 h
Enterobacter cloacae = assay: Antibacterial activity against Enterobacter cloacae ATCC 13047 after 24 hrs by browth microdilution assay; type: functional; how it was run: as §2
MCF7 [4] = assay: Cytotoxicity against human MCF7 after 48 hrs by MTT assay; type: functional, cell-based; conditions: MCF7, 48 h; how it was run: as §4
Pseudomonas aeruginosa = assay: Antibacterial activity against Pseudomonas aeruginosa ATCC 27853 after 24 hrs by browth microdilution assay; type: functional; how it was run: as §2
MCF7 [5] = assay: Cytotoxicity against human MCF7 after 24 hrs by MTT assay; type: functional, cell-based; conditions: MCF7, 24 h; how it was run: as §3
Proteus vulgaris = assay: Antibacterial activity against Proteus vulgaris ATCC 13315 after 24 hrs by browth microdilution assay; type: functional; how it was run: as §2

Row | Molecule | MIC (Staphylococcus aureus) | MIC (Escherichia coli) | MIC [1] | MIC (Nakaseomyces glabratus; ATCC 32554, 48 h) | MIC (Pichia kudriavzevii; ATCC 6268, 48 h) | MIC (Candida albicans; ATCC 90028, 48 h) | IC50 (HeLa) | MIC (Enterococcus faecalis) | MIC [3] | MIC (Enterobacter cloacae; ATCC 13047, 24 h) | MIC (Candida tropicalis; ATCC 20336, 48 h) | MIC (Pseudomonas aeruginosa; ATCC 27853, 24 h) | IC50 (MCF7 [5]) | MIC (Proteus vulgaris; ATCC 13315, 24 h) | other results
1 | NYSTATIN |  |  |  |  |  |  |  |  |  |  |  |  |  |  | MIC (Nakaseomyces glabratus): 2 µg/mL; MIC (Pichia kudriavzevii): 0.5 µg/mL; MIC (Candida albicans): 1 µg/mL; MIC (Candida tropicalis): 4 µg/mL
2 | Nc1ccc2sc(NC(=S)NC(=O)N3CCOCC3)nc2c1 | 25 µg/mL (≈ 74.1 µM) | 20 µg/mL (≈ 59.3 µM) | 20 µg/mL (≈ 59.3 µM) | 15 µg/mL (≈ 44.5 µM) | 25 µg/mL (≈ 74.1 µM) | 20 µg/mL (≈ 59.3 µM) | 45.3 µM | 50 µg/mL (≈ 148 µM) | 50 µg/mL (≈ 148 µM) | 25 µg/mL (≈ 74.1 µM) | 20 µg/mL (≈ 59.3 µM) | 50 µg/mL (≈ 148 µM) | 26.4 µM | 20 µg/mL (≈ 59.3 µM) | IC50 (MCF7 [2]): 17.1 µM; IC50 (MCF7 [4]): 19.2 µM
3 | Nc1ccc2sc(NC(=S)NC(=O)c3ccccc3)nc2c1 | 50 µg/mL (≈ 152 µM) | 50 µg/mL (≈ 152 µM) | 50 µg/mL (≈ 152 µM) | 25 µg/mL (≈ 76.1 µM) | 25 µg/mL (≈ 76.1 µM) | 25 µg/mL (≈ 76.1 µM) | 70.1 µM | 50 µg/mL (≈ 152 µM) | 50 µg/mL (≈ 152 µM) | 50 µg/mL (≈ 152 µM) | 50 µg/mL (≈ 152 µM) | 50 µg/mL (≈ 152 µM) | 38.6 µM | 50 µg/mL (≈ 152 µM) | 
4 | O=C(NC(=S)Nc1nc2ccccc2s1)c1ccc([N+](=O)[O-])cc1 |  |  |  |  |  |  | 62.6 µM |  |  |  |  |  | 33.8 µM |  | 
5 | Nc1ccc2sc(NC(=S)NC(=O)c3ccc([N+](=O)[O-])cc3)nc2c1 | 50 µg/mL (≈ 134 µM) | 25 µg/mL (≈ 66.9 µM) | 50 µg/mL (≈ 134 µM) | 50 µg/mL (≈ 134 µM) | 50 µg/mL (≈ 134 µM) | 50 µg/mL (≈ 134 µM) | 63.1 µM | 50 µg/mL (≈ 134 µM) | 50 µg/mL (≈ 134 µM) | 25 µg/mL (≈ 66.9 µM) | 25 µg/mL (≈ 66.9 µM) | 50 µg/mL (≈ 134 µM) | 33.2 µM | 25 µg/mL (≈ 66.9 µM) | 
6 | GENTAMICIN |  |  |  |  |  |  |  |  |  |  |  |  |  |  | MIC (Enterobacter cloacae): 2 µg/mL; MIC (Pseudomonas aeruginosa): 1 µg/mL; MIC (Proteus vulgaris): 2 µg/mL
7 | CCCC(=O)NC(=S)Nc1nc2ccccc2s1 |  |  |  | 50 µg/mL (≈ 179 µM) | 25 µg/mL (≈ 89.5 µM) | 20 µg/mL (≈ 71.6 µM) | 56.7 µM |  |  |  | 50 µg/mL (≈ 179 µM) |  | 36.6 µM |  | 
8 | O=C(NC(=S)Nc1nc2cc([N+](=O)[O-])ccc2s1)c1ccccc1 | 25 µg/mL (≈ 69.8 µM) | 20 µg/mL (≈ 55.8 µM) | 20 µg/mL (≈ 55.8 µM) | 15 µg/mL (≈ 41.9 µM) | 50 µg/mL (≈ 140 µM) | 25 µg/mL (≈ 69.8 µM) | 75.1 µM | 50 µg/mL (≈ 140 µM) | 15 µg/mL (≈ 41.9 µM) | 25 µg/mL (≈ 69.8 µM) | 50 µg/mL (≈ 140 µM) | 20 µg/mL (≈ 55.8 µM) | 41.6 µM | 15 µg/mL (≈ 41.9 µM) | 
9 | O=C(NC(=S)Nc1nc2cc(Br)ccc2s1)c1ccc([N+](=O)[O-])cc1 | 50 µg/mL (≈ 114 µM) |  | 50 µg/mL (≈ 114 µM) | 50 µg/mL (≈ 114 µM) | 50 µg/mL (≈ 114 µM) | 50 µg/mL (≈ 114 µM) | 56.5 µM | 50 µg/mL (≈ 114 µM) | 50 µg/mL (≈ 114 µM) |  | 50 µg/mL (≈ 114 µM) |  | 32.4 µM |  | 
10 | O=C(NC(=S)Nc1nc2cc(Br)ccc2s1)N1CCOCC1 | 25 µg/mL (≈ 62.3 µM) | 25 µg/mL (≈ 62.3 µM) | 25 µg/mL (≈ 62.3 µM) | 25 µg/mL (≈ 62.3 µM) | 50 µg/mL (≈ 125 µM) | 50 µg/mL (≈ 125 µM) | 38.9 µM | 50 µg/mL (≈ 125 µM) | 50 µg/mL (≈ 125 µM) | 50 µg/mL (≈ 125 µM) | 25 µg/mL (≈ 62.3 µM) | 50 µg/mL (≈ 125 µM) | 18.1 µM | 50 µg/mL (≈ 125 µM) | IC50 (MCF7 [2]): 6.95 µM; IC50 (MCF7 [4]): 20.3 µM
11 | O=C(NC(=S)Nc1nc2cc([N+](=O)[O-])ccc2s1)c1ccc([N+](=O)[O-])cc1 | 50 µg/mL (≈ 124 µM) | 50 µg/mL (≈ 124 µM) | 25 µg/mL (≈ 62 µM) | 25 µg/mL (≈ 62 µM) | 25 µg/mL (≈ 62 µM) | 25 µg/mL (≈ 62 µM) | 68.5 µM | 50 µg/mL (≈ 124 µM) | 50 µg/mL (≈ 124 µM) | 25 µg/mL (≈ 62 µM) | 25 µg/mL (≈ 62 µM) | 50 µg/mL (≈ 124 µM) | 35.2 µM | 25 µg/mL (≈ 62 µM) | 
12 | CCCC(=O)NC(=S)Nc1nc2cc(Br)ccc2s1 | 50 µg/mL (≈ 140 µM) |  | 50 µg/mL (≈ 140 µM) | 50 µg/mL (≈ 140 µM) | 50 µg/mL (≈ 140 µM) | 25 µg/mL (≈ 69.8 µM) | 60.2 µM | 50 µg/mL (≈ 140 µM) |  | 50 µg/mL (≈ 140 µM) | 50 µg/mL (≈ 140 µM) | 50 µg/mL (≈ 140 µM) | 45.7 µM | 50 µg/mL (≈ 140 µM) | 
